Screening results (PubChem BioAssay)
Shown are actives, neighbours in structure and some others; about 2% of the full set was active somewhere.
PvdQ acylase = P. aeruginosa PvdQ acylase inhibition. purified PvdQ acylase, fluorescence plate reader. 0.063% of 340,000 active. AID 488965. inhibition, % at 10 µM; in the data active means inhibition above about 30%, passing the limit was not always enough;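 further: 0% = vehicle neutral wells and 100% = reference inhibitor wells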
PLC-gamma1 inh = PLC-gamma1 (human) inhibition, primary screen | P19174 | purified PLC-gamma1, fluorogenic substrate, fluorescence | inhibition, % at 12.2 µM | 0.84% of 370,000 active; in the data active means inhibition above about 9.5%
PLCb3 inh = inhibitors of human phospholipase C beta3; Purified PLC-beta3, fluorogenic substrate, fluorescence; inhibition, % at 12.2 µM; 0.18% of 370,000 active; AID 720704; in the data active means inhibition above about 11%;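 further: 0% = median of compound wells on plate and 100% = full blocker control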
IMP-1 inh-1 = blocks Pseudomonas aeruginosa IMP-1 metallo-beta-lactamase; purified IMP-1, nitrocefin hydrolysis, epi-absorbance fluorescence; inhibition, % at 5.6 µM; 0.45% of 290,000 active; AID 1556;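 active means inhibition above the mean plus 3 SD of all compounds in the same screening run, cut at about 4.5% in these data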;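 further: 0% = IMP-1 with DMSO and 100% = DMSO wells lacking enzyme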
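Test system: recombinant IMP-1 enzyme, purified / Medium: HEPES buffer pH 7.1 with ZnSO4 and Brij 35 / Doses: single dose, 5.6 µM / Times: 25 °C, 15 min preincubation, 25 min reaction / Detection: Epi-absorbance via hydrolysed-nitrocefin quenching of white-plate fluorescence, 480/530 nm, EDTA stop / Evaluation: percent inhibition from optical density relative to buffer-blank wells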
VIM-2 inhibitor = inhibitors of Pseudomonas aeruginosa VIM-2 metallo-beta-lactamase; 0.89% of 290,000 active; AID 1527; purified VIM-2, nitrocefin hydrolysis, epi-absorbance fluorescence; inhibition, % at 5.6 µM;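 active means inhibition above the mean of all tested compounds plus 3 SD, cutoff set per screening run, cut at about 7.5% in these data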;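 further: red hydrolysis product quenches plate fluorescence so inhibitors raise well fluorescence; 0% = enzyme with DMSO and 100% = DMSO without enzyme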
IMP-1 inh-2 = selectivity counter-screen for VIM-2 inhibitors: IMP-1 metallo-beta-lactamase inhibitors; shares compounds with VIM-2 inhibitor; purified IMP-1, nitrocefin hydrolysis, epi-absorbance fluorescence; inhibition, % at 5.6 µM; 1,300 tested, under 10 active; AID 1856; call rule not given here;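 further: 0% = enzyme with vehicle and 100% = vehicle without enzyme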
VIM-2 FRET ctr = counter-screen for VIM-2 inhibitors: epi-absorbance artifacts via FRET | shares compounds with VIM-2 inhibitor | purified VIM-2, CCF2 FRET substrate hydrolysis | inhibition, % at 5.6 µM | 23% of 1,300 active | AID 1857;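 active means inhibition above the mean of all tested compounds plus 3 SD, cut at about 19% in these data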;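 further: 0% = VIM-2 plus DMSO and 100% = no enzyme wells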
TEM-1 counter = blocks E. coli TEM-1 beta-lactamase in VIM-2 selectivity screen | inhibition, % at 5.6 µM | 3% of 1,300 active | Purified TEM-1, nitrocefin hydrolysis, epi-absorbance fluorescence | shares compounds with VIM-2 inhibitor | AID 1866;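 active means inhibition above that campaign's mean inhibition plus 3 SD, cut at about 0.46% in these data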;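 further: 0% = TEM-1 with DMSO and 100% = TEM-1 with 100 µM potassium clavulanate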
VIM-2 inh conf = confirmation of P. aeruginosa VIM-2 metallo-beta-lactamase inhibitors; shares compounds with VIM-2 inhibitor; purified VIM-2, nitrocefin hydrolysis, epi-absorbance; inhibition, % at 5.6 µM; 96% of 1,300 active;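 active means inhibition of the VIM-2 beta-lactamase enzyme above about 11% from the earlier first-round screen, limit read from the data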;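 further: 0% = VIM-2 with DMSO and 100% = buffer wells without enzyme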
An asterisk follows results filed as active; i = inactive; . = not tested or not shown.

SMILES | PvdQ acylase | PLC-gamma1 inh | PLCb3 inh | IMP-1 inh-1 | VIM-2 inhibitor | IMP-1 inh-2 | VIM-2 FRET ctr | TEM-1 counter | VIM-2 inh conf
CCN1CCN(CCCNC(=O)CCCn2nc(C)c3sc4ccccc4c3c2=O)CC1 | -8.8 | -1.1 | -7.8 | -0.9 | 13.2* | -3.6 | 4.2 | -6.1 | 16.0*
Cc1nn2c(N3CCN(C)CC3)c3c(nc2c1-c1ccccc1)CCCC3 | . | -19.6 | -33.3 | 1.2 | 26.2* | -1.9 | -3.8 | -5.0 | 54.8*
COc1cc(/C=N/N(C)C2=NS(=O)(=O)c3ccccc32)cc(OC)c1OC | -8.8 | -17.4 | -23.3 | -1.9 | 32.1* | -3.1 | -2.3 | -11.4 | 34.7*
CCCN(CCC)CCCNc1ccc2nnc(-c3ccc(F)cc3)n2n1 | 8.2 | -3.3 | -6.9 | -3.3 | 18.4* | -2.9 | -0.2 | -5.6 | 21.7*
COC(=O)[C@]12C[C@H](CC(=O)N3CCC(c4ccccc4)CC3)C(=O)N(CCc3ccc(OC)c(OC)c3)C1=C[C@H](C(C)C)O[C@@H]2C1CC1 | . | 1.1 | -2.3 | . | . | . | . | . | .
Cc1c(OCC(=O)NCCN2CCOCC2)ccc2c1oc(=O)c1ccccc12 | -17.6 | -114.9 | -208.5 | -2.0 | 27.8* | -1.8 | 1.2 | -13.1 | 37.7*
CCCNC(=O)C1(C)CCCN(C(=O)Cc2ccc3ccccc3c2)C1 (centres undefined) | . | -0.4 | 0.6 | . | . | . | . | . | .
COc1ccc(-c2c(S(=O)(=O)c3ccccc3)cnn2-c2ccccc2)cc1 | -12.8 | 0.2 | 2.0 | -2.6 | -2.0 | . | . | . | .
O=S1(=O)c2ccc(N3CCCC3)cc2Oc2ccccc2CN1Cc1cn(Cc2ccc(F)cc2)nn1 | . | -1.0 | -3.6 | . | . | . | . | . | .
CN1C(=O)C2(N=c3ccccc3=N2)c2ccccc21 | -4.6 | . | . | -1.2 | 19.0* | -2.2 | 1.1 | -5.5 | 34.3*
CCNC(=O)N1CCC(c2nc3ccccc3s2)CC1 | 8.7 | 2.0 | -6.6 | -2.0 | -1.0 | . | . | . | .
Cc1ccc(C2CC(=O)Oc3cc(O)ccc32)cc1 (centres undefined) | -13.0 | -10.0 | -8.2 | -4.3 | -1.2 | . | . | . | .
Cc1nc(NCCCN2CCOCC2)c2oc3ccccc3c2n1 | -12.7 | 4.2 | 0.3 | -2.4 | 29.2* | -3.8 | 4.2 | -9.2 | 35.5*
COc1cc(CNCc2ccccn2)ccc1OCc1cccc(Cl)c1 | 0.0 | 1.7 | -0.1 | -2.4 | 12.2* | -2.8 | -23.8 | -4.8 | 29.1*
Cc1ccc2[nH]c(C)c(/C=C/c3cc[n+](C)cc3)c2c1 | 16.6 | -99.1 | -126.1 | 4.1 | 16.3* | 1.4 | 2.3 | -0.3 | 26.2*
CCOC(=O)N1CCN(C(=O)C[C@H]2C(=O)N(CCCOC)C3=CCCC[C@@]32C(=O)OCC)CC1 | . | 2.7 | 3.9 | . | . | . | . | . | .
O=C(c1ccc(S(=O)(=O)N2CCCC2)cc1)N1CCCCC1 | -15.2 | 2.9 | -6.3 | . | . | . | . | . | .
CCCCOC(=O)Nc1ccc(S(=O)(=O)Nc2nccs2)cc1 | -9.5 | 0.1 | -3.3 | -2.4 | -3.9 | . | . | . | .
O=C(O)c1cccc(NC(=S)N/N=C/c2cccc(O)c2)c1 | -0.6 | -2.9 | -3.9 | -3.4 | 32.2* | -4.9 | 27.9* | -8.9 | 16.5*
NC1=NC[C@@H](CC2CCCCC2)N1CCc1cc(C(F)(F)F)cc(C(F)(F)F)c1 | -18.3 | . | . | . | . | . | . | . | .
CC(C)CC(NC(=O)OCc1ccccc1)C(=O)NCC(=O)NCC(=O)OCc1ccccc1 (centres undefined) | . | 0.8 | 2.8 | . | . | . | . | . | .
COC(=O)C1=CC(=O)C=C(OC)[C@@]12Oc1cc(C)cc(OC)c1C2=O | . | -6.1 | -6.0 | . | . | . | . | . | .
CCOC(=O)c1[nH]c(C)c(C(=O)O)c1C | . | . | . | -2.7 | -2.0 | . | . | . | .
Cn1c(SCC(=O)Nc2ccccc2O)nnc1-c1ccco1 | -15.3 | 0.4 | -1.2 | -2.9 | -3.1 | . | . | . | .
CCc1nc(NCCCn2ccnc2)c2oc3ccccc3c2n1 | -2.8 | 4.3 | 3.2 | -1.1 | 67.0* | -2.3 | -3.8 | -6.6 | 78.7*
S=c1[nH]nc(-c2ccn[nH]2)n1-c1ccccc1Cl | 10.9 | -0.9 | -6.1 | -4.2 | 16.6* | -3.3 | 34.1* | -3.5 | 22.3*
O=C(O)c1cccc(NC(=S)N/N=C/c2ccccc2OCc2ccc(Br)cc2)c1 | -8.6 | -8.1 | -17.6 | 0.3 | 72.8* | -2.7 | 66.8* | -10.4 | 35.2*
